Assay results taken from ChEMBL document CHEMBL5058577, “EUbOPEN Chemogenomics Library 2 (Multiplex)” (2022).

Tested on: Fibroblast
Experiment: Multiplex assay against human fibroblast
Assay type: toxicity, cell-based
Outline: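 Live cells carried four stains from seeding: Hoechst33342, BioTracker Green Microtubule Cytoskeleton Dye, MitoTracker Red and Annexin V Alexa Fluor 680. They were imaged on a CQ1 microscope at 37°C and 5% CO2 after compound addition. Using CellPathfinder machine-learning gating, cells were split into Hoechst high-intensity objects or normal cells, normal cells into healthy, pyknosed or fragmented nuclei, and pyknosed cells into mitotic or apoptotic; tubulin, mitochondrial-mass and membrane-permeability phenotypes are per cents of healthy-nucleus cells.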

[1] = 12 h, 1 µM, compound concentration 1 uM, replicate 1
[2] = 12 h, 1 µM, compound concentration 1 uM, replicate 2
[3] = 12 h, 10 µM, compound concentration 10 uM, replicate 1
[4] = 12 h, 10 µM, compound concentration 10 uM, replicate 2
[5] = 24 h, 1 µM, compound concentration 1 uM, replicate 1
[6] = 24 h, 1 µM, compound concentration 1 uM, replicate 2
[7] = 24 h, 10 µM, compound concentration 10 uM, replicate 1
[8] = 24 h, 10 µM, compound concentration 10 uM, replicate 2
[9] = 48 h, 1 µM, compound concentration 1 uM, replicate 1
[10] = 48 h, 1 µM, compound concentration 1 uM, replicate 2
[11] = 48 h, 10 µM, compound concentration 10 uM, replicate 1
[12] = 48 h, 10 µM, compound concentration 10 uM, replicate 2

Cc1onc(-c2ccccc2Cl)c1C(=O)N(C)c1ccc(Cl)cc1
Population Apoptotic (%) [1]: 60%
Population Fragmented Nuclei (%) [1]: 17%
Population Healthy Nuclei (%) [1]: 68%
Population Hoechst High Intensity Objects (%) [1]: 7%
Population Membrane Permeable-Phenotype (%) [1]: 0%
Population Mitochondria Different-Phenotype (%) [1]: 7%
Population Mitotic Cells (%) [1]: 39%
Population Normal (%) [1]: 92%
Population Pyknosed Nuclei (%) [1]: 13%
Population Tubulin-Different-Phenotype (%) [1]: 23%
Total Cell Count [1]: 178
Population Apoptotic (%) [2]: 35%
Population Fragmented Nuclei (%) [2]: 22%
Population Healthy Nuclei (%) [2]: 50%
Population Hoechst High Intensity Objects (%) [2]: 9%
Population Membrane Permeable-Phenotype (%) [2]: 6%
Population Mitochondria Different-Phenotype (%) [2]: 8%
Population Mitotic Cells (%) [2]: 65%
Population Normal (%) [2]: 90%
Population Pyknosed Nuclei (%) [2]: 27%
Population Tubulin-Different-Phenotype (%) [2]: 63%
Total Cell Count [2]: 161
Population Apoptotic (%) [3]: 36%
Population Fragmented Nuclei (%) [3]: 16%
Population Healthy Nuclei (%) [3]: 70%
Population Hoechst High Intensity Objects (%) [3]: 2%
Population Membrane Permeable-Phenotype (%) [3]: 2%
Population Mitochondria Different-Phenotype (%) [3]: 6%
Population Mitotic Cells (%) [3]: 63%
Population Normal (%) [3]: 97%
Population Pyknosed Nuclei (%) [3]: 13%
Population Tubulin-Different-Phenotype (%) [3]: 29%
Total Cell Count [3]: 144
Population Apoptotic (%) [4]: 37%
Population Fragmented Nuclei (%) [4]: 24%
Population Healthy Nuclei (%) [4]: 48%
Population Hoechst High Intensity Objects (%) [4]: 3%
Population Membrane Permeable-Phenotype (%) [4]: 5%
Population Mitochondria Different-Phenotype (%) [4]: 11%
Population Mitotic Cells (%) [4]: 62%
Population Normal (%) [4]: 96%
Population Pyknosed Nuclei (%) [4]: 27%
Population Tubulin-Different-Phenotype (%) [4]: 64%
Total Cell Count [4]: 151
Population Apoptotic (%) [5]: 44%
Population Fragmented Nuclei (%) [5]: 18%
Population Healthy Nuclei (%) [5]: 65%
Population Hoechst High Intensity Objects (%) [5]: 7%
Population Membrane Permeable-Phenotype (%) [5]: 0%
Population Mitochondria Different-Phenotype (%) [5]: 1%
Population Mitotic Cells (%) [5]: 55%
Population Normal (%) [5]: 92%
Population Pyknosed Nuclei (%) [5]: 16%
Population Tubulin-Different-Phenotype (%) [5]: 16%
Total Cell Count [5]: 178
Population Apoptotic (%) [6]: 39%
Population Fragmented Nuclei (%) [6]: 22%
Population Healthy Nuclei (%) [6]: 54%
Population Hoechst High Intensity Objects (%) [6]: 12%
Population Membrane Permeable-Phenotype (%) [6]: 8%
Population Mitochondria Different-Phenotype (%) [6]: 4%
Population Mitotic Cells (%) [6]: 60%
Population Normal (%) [6]: 87%
Population Pyknosed Nuclei (%) [6]: 23%
Population Tubulin-Different-Phenotype (%) [6]: 56%
Total Cell Count [6]: 182
Population Apoptotic (%) [7]: 20%
Population Fragmented Nuclei (%) [7]: 16%
Population Healthy Nuclei (%) [7]: 76%
Population Hoechst High Intensity Objects (%) [7]: 2%
Population Membrane Permeable-Phenotype (%) [7]: 1%
Population Mitochondria Different-Phenotype (%) [7]: 4%
Population Mitotic Cells (%) [7]: 80%
Population Normal (%) [7]: 97%
Population Pyknosed Nuclei (%) [7]: 7%
Population Tubulin-Different-Phenotype (%) [7]: 32%
Total Cell Count [7]: 134
Population Apoptotic (%) [8]: 54%
Population Fragmented Nuclei (%) [8]: 21%
Population Healthy Nuclei (%) [8]: 55%
Population Hoechst High Intensity Objects (%) [8]: 4%
Population Membrane Permeable-Phenotype (%) [8]: 6%
Population Mitochondria Different-Phenotype (%) [8]: 6%
Population Mitotic Cells (%) [8]: 45%
Population Normal (%) [8]: 95%
Population Pyknosed Nuclei (%) [8]: 23%
Population Tubulin-Different-Phenotype (%) [8]: 59%
Total Cell Count [8]: 149
Population Apoptotic (%) [9]: 76%
Population Fragmented Nuclei (%) [9]: 26%
Population Healthy Nuclei (%) [9]: 62%
Population Hoechst High Intensity Objects (%) [9]: 9%
Population Membrane Permeable-Phenotype (%) [9]: 0%
Population Mitochondria Different-Phenotype (%) [9]: 1%
Population Mitotic Cells (%) [9]: 23%
Population Normal (%) [9]: 90%
Population Pyknosed Nuclei (%) [9]: 10%
Population Tubulin-Different-Phenotype (%) [9]: 22%
Total Cell Count [9]: 185
Population Apoptotic (%) [10]: 48%
Population Fragmented Nuclei (%) [10]: 28%
Population Healthy Nuclei (%) [10]: 54%
Population Hoechst High Intensity Objects (%) [10]: 11%
Population Membrane Permeable-Phenotype (%) [10]: 10%
Population Mitochondria Different-Phenotype (%) [10]: 6%
Population Mitotic Cells (%) [10]: 51%
Population Normal (%) [10]: 88%
Population Pyknosed Nuclei (%) [10]: 17%
Population Tubulin-Different-Phenotype (%) [10]: 51%
Total Cell Count [10]: 188
Population Apoptotic (%) [11]: 44%
Population Fragmented Nuclei (%) [11]: 25%
Population Healthy Nuclei (%) [11]: 68%
Population Hoechst High Intensity Objects (%) [11]: 4%
Population Membrane Permeable-Phenotype (%) [11]: 0%
Population Mitochondria Different-Phenotype (%) [11]: 3%
Population Mitotic Cells (%) [11]: 55%
Population Normal (%) [11]: 95%
Population Pyknosed Nuclei (%) [11]: 6%
Population Tubulin-Different-Phenotype (%) [11]: 34%
Total Cell Count [11]: 141
Population Apoptotic (%) [12]: 65%
Population Fragmented Nuclei (%) [12]: 31%
Population Healthy Nuclei (%) [12]: 55%
Population Hoechst High Intensity Objects (%) [12]: 1%
Population Membrane Permeable-Phenotype (%) [12]: 8%
Population Mitochondria Different-Phenotype (%) [12]: 6%
Population Mitotic Cells (%) [12]: 35%
Population Normal (%) [12]: 98%
Population Pyknosed Nuclei (%) [12]: 12%
Population Tubulin-Different-Phenotype (%) [12]: 53%
Total Cell Count [12]: 166
